Experimental data: paper PMC11229370 (Nucleic Acids Research, 2024)

Columns and labels:
BtProRS1 [1] = biological target: T1, BtProRS1 (Bacillus thuringiensis, UniProt Q6HEZ6); assay: HF inhibition assay; assay type: biochemical
T1 sequence (Q6HEZ6 1-566): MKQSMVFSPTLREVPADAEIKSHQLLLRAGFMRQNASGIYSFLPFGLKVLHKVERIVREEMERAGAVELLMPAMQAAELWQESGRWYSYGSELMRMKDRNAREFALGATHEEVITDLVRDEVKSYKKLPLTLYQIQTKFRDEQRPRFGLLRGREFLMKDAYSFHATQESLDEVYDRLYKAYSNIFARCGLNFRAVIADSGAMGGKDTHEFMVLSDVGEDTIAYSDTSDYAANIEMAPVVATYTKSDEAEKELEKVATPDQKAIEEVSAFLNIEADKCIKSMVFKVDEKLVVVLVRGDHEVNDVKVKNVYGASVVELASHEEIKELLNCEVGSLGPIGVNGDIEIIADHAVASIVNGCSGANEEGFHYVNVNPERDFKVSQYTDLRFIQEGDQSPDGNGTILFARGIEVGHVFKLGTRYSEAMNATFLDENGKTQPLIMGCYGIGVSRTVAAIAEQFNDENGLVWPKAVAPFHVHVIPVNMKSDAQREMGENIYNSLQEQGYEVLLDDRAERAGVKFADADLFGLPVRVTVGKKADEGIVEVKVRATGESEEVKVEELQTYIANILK
In short: (§1)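 Purified His6-tagged enzyme (100 nM final) was mixed with test compound (0.1 nM–10 μM) in 50 μl aminoacylation buffer. Incubation was 10 min at 30°C, with TCA-filter scintillation counting. Relative activity is rate with inhibitor over rate without, and curves were fitted per enzyme.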

T. gondii ProRS = conditions: cited from earlier work
P. falciparum ProRS = conditions: cited from earlier work
[2] = system: total cellular extracts of B. thuringiensis; assay: HF inhibition assay with total cellular extracts; assay type: biochemical, Bacillus thuringiensis; conditions: 3 μg of total cellular extracts in 50-μl aminoacylation buffer, 30°C, 10 min
In short: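 B. thuringiensis ATCC 13367 was grown 24 h at 30°C in LB with shaking, PBS-washed, glass-bead lysed on ice in HEPES pH 7.2 buffer with protease inhibitors, and cleared. Extract (3 μg) was incubated with test compound (0.1 nM–10 μM) 10 min at 30°C; [3H]-proline charging of tRNA^Pro was filter-counted. Relative activity curves were fitted using the individual-enzyme curves to give the ProRS1 activity proportion.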

[3] = system: P-type ProRS (such as Pseudomonas aeruginosa ProRS); conditions: cited from earlier work
BtProRS2 [4] = biological target: T2, BtProRS2 (Bacillus thuringiensis, UniProt Q6HNZ7); assay: HF inhibition assay; assay type: biochemical
T2 sequence (Q6HNZ7 1-476): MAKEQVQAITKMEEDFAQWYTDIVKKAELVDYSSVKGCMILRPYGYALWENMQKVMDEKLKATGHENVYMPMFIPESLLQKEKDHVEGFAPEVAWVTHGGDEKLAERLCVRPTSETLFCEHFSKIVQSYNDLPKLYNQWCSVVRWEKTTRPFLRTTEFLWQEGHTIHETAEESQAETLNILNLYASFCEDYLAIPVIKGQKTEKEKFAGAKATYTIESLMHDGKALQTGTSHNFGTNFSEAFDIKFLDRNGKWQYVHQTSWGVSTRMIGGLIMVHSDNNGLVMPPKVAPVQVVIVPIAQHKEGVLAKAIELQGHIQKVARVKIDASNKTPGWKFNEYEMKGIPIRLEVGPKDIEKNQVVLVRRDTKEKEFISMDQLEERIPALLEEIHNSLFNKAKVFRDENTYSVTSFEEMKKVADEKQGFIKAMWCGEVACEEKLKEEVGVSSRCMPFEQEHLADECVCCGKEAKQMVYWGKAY
In short: as §1

BtProRS2 [5] = biological target: T2, BtProRS2; assay: Aminoacylation after pretreatment of the enzyme with H2O2, DTT, urea or GnHCl; assay type: biochemical
In short: (§2)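 Purified His6-tagged enzymes were expressed in E. coli BL21-CodonPlus(DE3) and purified by Ni-NTA. Enzymes at 1000 nM were pretreated 10 min at 20°C with H2O2 (0–32 mM), DTT (0–80 mM), urea (0–3200 mM) or GnHCl (0–3200 mM). They were then diluted to 100 nM final in buffer with 4 mM ATP, 10 μM transcribed tRNA^Pro and 21.13 μM [3H]-proline, run 10 min at 30°C, with TCA filter counting; three independent experiments.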

BtProRS1 [6] = biological target: T1, BtProRS1; assay: as above; assay type: biochemical
In short: as §2

Compound | IC50 (BtProRS1 [1]) | IC50 (T. gondii ProRS) | IC50 (P. falciparum ProRS) | IC50 [2] | less effective against a P-type ProRS than against E-type ProRS [3] | IC50 (BtProRS2 [4]) | IC50 for BtProRS2 lower than that for BtProRS1 (BtProRS2 [4]; ratio of IC50 BtProRS1 to BtProRS2) | IC50 (BtProRS2 [5]) | IC50 (BtProRS1 [6])
O=C(CC1NCCCC1O)Cn1cnc2cc(Br)c(Cl)cc2c1=O (stereo not drawn) [HF, halofuginone] | 0.68 µM | 0.00541 µM | 0.009 µM | ~0.4 µM | ~100 fold | 0.17 µM | 4 fold | – | –
O[C@@H](CS)[C@@H](O)CS (racemic) [DTT, Dithiothreitol] | – | – | – | – | – | – | – | > 80000 µM | 27000 µM
